The text below walks through data of ChEMBL document CHEMBL4699441, “Identification and Preclinical Evaluation of the Bicyclic Pyrimidine γ-Secretase Modulator BMS-932481” (ACS Med Chem Lett, 2019).

One assay deals with Brain. The experiment in a line: Antialzheimer activity in rat brain assessed as reduction in amyloid beta (1 to 42) AUC at 10 mg/kg measured after 24 hrs relative to control. Format: functional. On the set-up: scale not given: the % may be the effect or the level left. An outline of the steps:
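Rats dosed orally; brain Aβ1-42 followed over 24 h, and the reduction in brain Aβ1-42 AUC integrated over 0–24 h was fitted to an indirect response PK/PD model.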

Assay [1] can be described thus: Reduction in amyloid beta (1 to 42) secretion in brain in triple transgenic LaFerla mouse at 30 mg/kg, po measured after 3 hrs relative to control. Type of assay: functional. An outline of the steps:
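Triple transgenic LaFerla mice (APP Swedish, MAPT P301L, PSEN1 M146V) given 30 mg/kg po; brain Aβ1-42 measured 3 h postdose; n = 3.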

What is called inhibition in vivo is the share of the control response that was lost under treatment. Consider `CNc1nc(Nc2ccc(-n3cnc(C)n3)c(OC)c2)nc2c1CC[C@H]2c1ccc(F)cc1`, for which the Activity in the assay with Brain stood at 66%. This compound also displayed an inhibition in vivo at 30 mg/kg in assay [1] of 81%.
